Tested on: MS2 coat protein
Experiment: apparent Kd, MS2 coat protein; higher = weaker binding; RNA-MaP array; FMN 200 µM where present
Summary of the method: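 Apparent Kd: the median of filtered binding-curve fits from single clusters. Designs were transcribed on Illumina sequencing-chip clusters by stalled E. coli RNA polymerase and titrated with SNAP-549-labelled MS2 coat protein from 0.7 or 1.5 nM, doubling to 3 µM, in 100 mM Tris-HCl pH 7.5, 80 mM KCl, 4 mM MgCl2, BSA, DTT, yeast tRNA and Tween-20. Each series ran without and then with constant ligand, and green signal was normalised to red-channel RNA signal and control-cluster median Fmax.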

[1] = designed as: OFF switch for flavin mononucleotide, no ligand
[2] = ligand present: flavin mononucleotide, designed as: OFF switch for flavin mononucleotide
[3] = designed as: ON switch for flavin mononucleotide, no ligand
[4] = ligand present: flavin mononucleotide, designed as: ON switch for flavin mononucleotide

Sequence | apparent Kd [1] | apparent Kd [2] | apparent Kd [3] | apparent Kd [4]
AAAAAAAGAGGAUAUACAUGAGAAAAAAAAAUGUAAAAAAAACAUGAGGAUCACCCAUGUAGAAGGCUUAAAAA | 34.6 nM | 45.4 nM | – | –
AAAAAACAAGGAUAUACGUAUGAGGAUUGUCUUAAUUUUUGACAUGAGGAUCACCCAUGUAGAAGGUGUUAAAA | 120 nM | 126 nM | – | –
AAAAAACAUGAGGAUCACCCAUGUAAAAAUAUGGGAGGAUAUUCAAACACGAAAGUGAAAGAAGAAGGCCUAAAAA | – | – | 66.6 nM | 23.3 nM
AAAAAACAUGAGGAUCACCCAUGUAAGGAUAUGCUAAAAAAAAAAAAAAAAAAAAAAUGCAGAAGGUACAAAAA | 63.6 nM | 78.2 nM | – | –
AAAAAACAUGAGGAUCACCCAUGUCAGGAUAUCGUUGAAAAAAAAAAAAAAAAAAAAGCGAGAAGGGACACGAA | 72.6 nM | 68.2 nM | – | –
AAAAAACAUGAGGAUCACCCAUGUCAGGAUAUGAAAAAAAAAAAAAAAAAAAAAAAAAUCAGAAGGGACAAAAA | 66.4 nM | 36.1 nM | – | –
AAAAAACAUGAGGAUCACCCAUGUGAGGAUAUCAAAUAAAGGCACAUGAGAAGGCAUAUGAGAAGGCACAUGAA | 99.3 nM | 156 nM | – | –
AAAAAACAUGAGGAUCACCCAUGUGAGGAUAUGCUAAAAAAAAAAAAAAAAAAAAAAUGCAGAAGGUACAAAAA | 75.9 nM | 72.8 nM | – | –
AAAAAGCGAGGAUAUACAUGAGGAUCACCCAUGUGAGAGAAAAAAAGGAGAAAAAAAAGUAGAAGGCGCAAAAA | 61.6 nM | 72.2 nM | – | –
AAAACACAUGAGGAUCACCCAUGUGAGGAUAUGCUAUGGAAAAUAAAAAUAAAACAUAGCAGAAGGCACAAAGG | 62.5 nM | 152 nM | – | –
AAAACAUGAGGAUCACCCAUGUAAAGAACGGUUAAUAAAUGUGAGGAUAUACUAAAAUUUAGGUAGUAGAAGGCACUGGGUACA | – | – | 24.1 nM | 25.7 nM
AAAACAUGAGGAUCACCCAUGUAAAGAUCACUUAAUAGUUGUGAGGAUAUACGAUUUUAAAGCUAGUAGAAGGCACUGGGUACA | – | – | 28.1 nM | 36.1 nM
AAAACAUGAGGAUCACCCAUGUAAAGAUCGGUUAAUAGAAGUGAGGAUAUACGAAGUUAAAGCUGGUAGAAGGCACUGGGUACA | – | – | 34.7 nM | 33.2 nM
AAAACAUGAGGAUCACCCAUGUUUAGAUCGGUCGAUAGAAGUGAGGAUAUACUAAGUUAAGGCUGGUAGAAGGCACUGGGUACA | – | – | 26.9 nM | 27.5 nM
AAAACGCGGGAGAAGGCCACUUACCGUUACAUGGACGUGAGAAAUAAAUGGAGGAUAUCCCUACAUGAGGAUCACCCAUGUAAU | – | – | 412 nM | 103 nM
AAAACGGCGCAUCCCGCGCCAACUACAGAAGGCCAACAUGAGGAUCACCCAUGUACAAACUAGAUGGAGGAUAUGUAGGUUCUA | – | – | 5.18 nM | 4.2 nM
AAAAGACAUGAGGAUCACCCAUGUCAAGACGUGGGAGGAUAUGUAUGGAAACCAGACUGUACAGAAGGCCUUUGUC | – | – | 46.8 nM | 20.1 nM
AAAAGGCUAGGAUAUACAUGAGGAUCACCCAUGUGUACUGGACAUGCGGUAUGCGGAUGUAGAAGGAGUAUAAA | 23.4 nM | 62.4 nM | – | –
AAAAUAAAAAGGCAGGAUAUCCAAAAUAAAACAUGAGGAUCACCCAUGUAAAUAAAAAUAAAGUGGGAGAAGGGUUAAAAAUAAAA | – | – | 58.3 nM | 45.3 nM

Sequence | apparent Kd [1] | apparent Kd [2] | apparent Kd [3] | apparent Kd [4]
AAAAUCACAUGAGGAUCACCCAUGUACCGAGUUAAGGCUACAUAGGAUAUGACAAGUAUAGCUUGUCAGAAGGGUGAGUCUCGC | – | – | 58.2 nM | 97.7 nM
AAACAACGUCAGAAGGCCGAUGGAUUUGACCACGGAGGAUAUGACAUGAGGAUCACCCAUGUGAUGCUUCUAACCCGCUGGGCC | 31.3 nM | 289 nM | – | –
AAACACGGACAUGAGGAUCACCCAUGUGGCGAAAGCCUUGGAAGAAGGCCGUAUGCAAAGCAUACGGAGGAUAUUCAUACCGUG | – | – | 15.6 nM | 5.85 nM
AAACAGCUAGGAUAUACCCUCCGUGAGACUCCCAAAUCGAAACAUGAGGAUCACCCAUGUAGAAGGAGCUGACG | 13.4 nM | 12.2 nM | – | –
AAACAGGGAGGAUAUACAUAGAUCCUCUAACCUAAUAGGUCACAUGAGGAUCACCCAUGUAGAAGGCCCUUAGG | 12.4 nM | 12.2 nM | – | –
AAACAUGUCCGAGGAUAUCUGAGAUCAUUUUCAAGAGAAGGCGGACAUGAGGAUCACCCAUGUCUCUCCUCAUCAACUCUAAAU | 5.99 nM | 36.9 nM | – | –
AAACCGUGUGGAGGAUAUGCAGUUGAGGUGAGGUAGCAACUCUAUACGACAGCAGAAGGCCACAUGAGGAUCACCCAUGUAGGU | 489 nM | 158 nM | – | –
AAACCGUGUGGAGGAUAUGCAGUUGAGGUGAGGUGGCAACUCUAUACGACCGCAGAAGGCCACAUGAGGAUCACCCAUGUAGGU | 293 nM | 61.5 nM | – | –
AAACCUUCUGAGGAUAUCUGAGGCCCUGCGCUUAGAGAAGGUAGUACAUGAGGAUCACCCAUGUCCGCGCUGGG | 16.3 nM | 17.9 nM | – | –
AAAGCACGAGGAUAUACAUGAGGAUCACCCAUGUAUAACCAAAAAAAAAGAUCCUCAUGUAGAAGGCGUGCAAA | 18.9 nM | 16.8 nM | – | –
AAAGGUGCAGGAUAUGCGUGGAAAAAGUGUAUUCAAAAAAAACAUGAGGAUCACCCAUGUAGAAGGGUACCAAA | 65.9 nM | 180 nM | – | –
AAAGUGCAAGGAUAUAUAUGAAAAGUUACGAAAGUAACAAAACAUGAGGAUCACCCAUGUAGAAGGUGCACAAA | 27.8 nM | 24.4 nM | – | –
AAAGUGUGAGGAUAUUCGUAGUACACGGAGACGUGUAUUACGGAGAAGGCACAUGAGGAUCACCCAUGUUCCUU | 20.4 nM | 143 nM | – | –
AAAUAAAACGAUCGGCGAUCCAAACAUGAGGAUCACCCAUGUAGAAGGCACUCUACAUAGUAGAGUGAGGAUAUACGAGAUCGA | 22.1 nM | 584 nM | – | –
AAAUAAAGGACUGAGGAUAUACCACAUGAAACAUGAGGAUCACCCAUGUAAUAAUACAAAGGGUGGUAGAAGGUAGUCCACAAACA | – | – | 34.9 nM | 16.8 nM
AAAUAGCGAGGAUAUACAUGAGGAUCACCCAUGUGGACUGAUGUCGCAUGAUUCAGUGGUAGAAGGUGCUCAAA | 90.4 nM | 127 nM | – | –
AAAUAGUUAGGAUAUACAUGAGGAUCACCCAUGUGGACUUAUGGCGAUUAAUUUAGUGGUAGAAGGGACUAAAA | 37.2 nM | 47.6 nM | – | –
AAAUGGGCGUAGGAUAUGAGAUGGUCUAGCAGCUCAGAAGGACGCACAUGAGGAUCACCCAUGUGAUCGGACUA | – | 224 nM | – | –
AAAUUCUGAGGAUAUCGAUGUUUGUACAUGAGGAUCACCCAUGUCCUUUUUAUUUUUUCCCGAGAAGGCAGUGUAU | 45 nM | 35.3 nM | – | –

Sequence | apparent Kd [1] | apparent Kd [2] | apparent Kd [3] | apparent Kd [4]
AAAUUGUGAGGAUAUCAGGUGUGCUAGCGUACUGGUACAUCUGAGAAGGCACAUGAGGAUCACCCAUGUUUCUU | 16.1 nM | 44.2 nM | – | –
AACAAACAUGAGGAUCACCCAUGUGAGGAUAUCGAAACAACAAACAACAAACAACAAACGAGAAGGCGCAACAA | 29.1 nM | 27.6 nM | – | –
AACAGUACAGGAUAUACAUGAGGAUCACCCAUGUGACAAUUAAGUGGCGUACCACAAAGUAGAAGGGUACUGGA | 28.2 nM | 150 nM | – | –
AACAGUAGAGGAUAUACAUGAGGAUCACCCAUGUGAGAAUUAAGUGGCGUACCACUAAGUAGAAGGCUACUGGA | 96.9 nM | 235 nM | – | –
AACAGUAGAGGAUAUACAUGAGGAUCACCCAUGUGAUAAUUACGUGGCGUACCACGAAGUAGAAGGCUACUGGA | 65.6 nM | 316 nM | – | –
AACAGUAUAGGAUAUACAUGAGGAUCACCCAUGUGAGAAUUAAGUGGCGUACCACUAAGUAGAAGGAUACUGGA | 50.8 nM | 222 nM | – | –
AACAGUGCAAUAAUAAUAAGAUCUACAUGAGGAUCACCCAUGUAGGAUAUCGUCAGGAAUACUGACGAGAAGGACAUAGCACUG | 13.9 nM | 15.6 nM | – | –
AACCAGUUGGUAGGAUAUGGUGCAGUGCCCGUACCAGAAGGACCAACAUGAGGAUCACCCAUGUUGGAAAGUCAACAUUAAUGA | 6.32 nM | 11.8 nM | – | –
AACCUAAAACAGAAGGCCAAAUACAUGAGGAUCACCCAUGUCGAAUCAUGGAGGAUAUGUUGUUAUUUACUCGCAGAUGAGUGC | – | – | 77.6 nM | 8.18 nM
AACCUGAGGCUUUGCUUUAGGUGAACAUGAGGAUCACCCAUGUAGGAUAUGGUAGGCUUUGCUUACCAGAAGGACAUAUUAAUU | 39.3 nM | 86.1 nM | – | –
AACGAGCAGUAGAAGGCAUGUCUACGGACAUGAGGAUCACCCAUGUUGUGACUCCGAAAGGAGCGUGAGGAUAUACUGCUCAAA | – | – | 91.9 nM | 14.3 nM
AACGUGUAAGGAUAUGCUGCUCGUCACGAAAGUGAUGAGUAGCAGAAGGUACAUGAGGAUCACCCAUGUAAAGA | 31.8 nM | 67 nM | – | –
AACGUGUGAGGAUAUGCACGAGUGACAGGGAGGCUGUCACAGCAGAAGGUACAUGAGGAUCACCCAUGUGAAAU | 24.9 nM | 20.6 nM | – | –
AACUAAGUAUUAAUGGUGUCUGACAGAAGGCAAUAGAAUGAGACCGACAUGAGGAUCACCCAUGUUGAGGAUAUGUCUAGCUAC | 6.33 nM | 7.27 nM | – | –
AACUAGUCAGGAUAUACGAACAUGUCAAAAAACAUGAAGGGACAUGAGGAUCACCCAUGUAGAAGGGACUAGCA | 37.8 nM | 223 nM | – | –
AACUCGUCAGGAUAUGCGCGCAGUUACUGCGCUUCGCAAUUGCAGAAGGGACAUGAGGAUCACCCAUGUAGGUC | 42 nM | 45.4 nM | – | –
AACUUGUCAGGAUAUCUUACAUUUGCAUCUUAGUUACCAUUGGAGAAGGGACAUGAGGAUCACCCAUGUUUGGU | 37.1 nM | 32.2 nM | – | –
AAGAAACACGUGGAGUUAUUCGGGUAGGAUAUCUACGACCUGAUCGACAUGAGGAUCACCCAUGUAGAGAAGGGCCCAUCUCCU | 6.65 nM | 8.87 nM | – | –

From the EternaBench riboswitch data
